Measurements from paper PMC12017310 (Science Advances, 2025).
One block for each molecule: values may come before it. Peptide text beside a SMILES is read from it. * marks the point of attachment. Cbz = O=C(OCc1ccccc1)*

Legend:
CDK12 = CDK12 (Homo sapiens, UniProt Q9NYV4); assay: Western blot of CDK12 in PCa cell lines; type: cell-based; conditions: 22Rv1, MG132 pre-treatment 2 hours, then BSJ-5-63
Method in brief: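 Equal protein amounts separated by SDS-PAGE and transferred to PVDF. Primary antibodies in 5% BSA/TBST overnight at 4°C; secondary antibody 1 h at room temperature. Blots shown are representative of three independent experiments.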

BID-PC4 PDX = assay: In vivo BID-PC4 PDX model; parameters: species or system male SCID mice; conditions: BSJ-5-63 25 mg/kg ip; olaparib 50 mg/kg p.o.
Method in brief: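 Tumour bits in 50 μl PBS plus 50 μl Matrigel implanted subcutaneously (right flank) into intact male SCID mice. At ~150 mm3, randomised into four groups (n = 5): vehicle (5% DMSO/15% Solutol HS-15/80% saline) p.o., PARP inhibitor 50 mg/kg p.o., test compound 25 mg/kg ip, or sequential combination. Body weight recorded daily. Run for 3 weeks or until 2 cm tumour length; tumours excised and weighed.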

[1] = system: CDK12-KO 22Rv1 xenografts; assay: In vivo CDK12-KO 22Rv1 xenograft model; parameters: species or system male SCID mice; conditions: olaparib 50 mg/kg, p.o., daily
Method in brief: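 CDK12-KO (two sgRNAs) and AAVS1-control 22Rv1 cells made by lentiviral spin infection of Cas9-expressing cells (blasticidin 20 μg/ml). Implanted subcutaneously (5 × 10^6 with Matrigel). At ~150 mm3, each line randomised to vehicle p.o. or PARP inhibitor 50 mg/kg p.o. daily for 3 weeks (or until 2 cm tumour length). Tumours excised and weighed.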

DU145 xenografts = assay: In vivo DU145 xenograft model; parameters: species or system male SCID mice; conditions: BSJ-5-63 25 mg/kg ip; olaparib 50 mg/kg p.o.
Method in brief: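 DU145 xenografts were set up subcutaneously with Matrigel in the right flank. At ~150 mm3, mice were randomised into four groups (n = 5): vehicle p.o., PARP inhibitor 50 mg/kg p.o., test compound 25 mg/kg ip, or sequential combination. Dosing volume 0.1 ml/10 g. Body weight recorded daily. Study ended after 3–4 weeks or at 2 cm tumour length.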

22Rv1 xenografts = assay: In vivo 22Rv1 xenograft model; parameters: species or system male SCID mice; conditions: BSJ-5-63 25 mg/kg ip; olaparib 50 mg/kg p.o.
Method in brief: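 22Rv1 cells (5 × 10^6 in 50 μl plus 50 μl Matrigel) injected subcutaneously into the right flank; n = 5/group, randomised at ~150 mm3. Volume = length × width² × 0.5. Monotherapy: 50 mg/kg ip daily or 1 day on/2 days off for 12 days; vehicle 5% DMSO/15% Solutol HS-15/80% saline. Sequential arms: test compound 25 mg/kg ip and PARP inhibitor 50 mg/kg p.o. Tumours weighed; H&E and cleaved caspase-3 IHC performed.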

PCa cells = assay: Colony formation assay; type: cell-based, human; conditions: cell viability and colony formation assays
Method in brief: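 Seeding was 30,000 cells/well for 22Rv1 (six-well plates), with overnight attachment before treatment. Colonies grown 14 days at 37°C, 5% CO2, with weekly medium change. Stained with 0.1% crystal violet and quantified by image analysis. Three independent experiments.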

[2] = In vitro mouse liver microsomal stability assay; type: in vitro ADME; conditions: liver microsomes
Method in brief: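 Mouse liver microsomes (0.5 mg/ml) incubated with 1 μM test compound at 37°C with NADPH cofactor (1 mM).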

Sequence of CDK12 (Q9NYV4 whole entry): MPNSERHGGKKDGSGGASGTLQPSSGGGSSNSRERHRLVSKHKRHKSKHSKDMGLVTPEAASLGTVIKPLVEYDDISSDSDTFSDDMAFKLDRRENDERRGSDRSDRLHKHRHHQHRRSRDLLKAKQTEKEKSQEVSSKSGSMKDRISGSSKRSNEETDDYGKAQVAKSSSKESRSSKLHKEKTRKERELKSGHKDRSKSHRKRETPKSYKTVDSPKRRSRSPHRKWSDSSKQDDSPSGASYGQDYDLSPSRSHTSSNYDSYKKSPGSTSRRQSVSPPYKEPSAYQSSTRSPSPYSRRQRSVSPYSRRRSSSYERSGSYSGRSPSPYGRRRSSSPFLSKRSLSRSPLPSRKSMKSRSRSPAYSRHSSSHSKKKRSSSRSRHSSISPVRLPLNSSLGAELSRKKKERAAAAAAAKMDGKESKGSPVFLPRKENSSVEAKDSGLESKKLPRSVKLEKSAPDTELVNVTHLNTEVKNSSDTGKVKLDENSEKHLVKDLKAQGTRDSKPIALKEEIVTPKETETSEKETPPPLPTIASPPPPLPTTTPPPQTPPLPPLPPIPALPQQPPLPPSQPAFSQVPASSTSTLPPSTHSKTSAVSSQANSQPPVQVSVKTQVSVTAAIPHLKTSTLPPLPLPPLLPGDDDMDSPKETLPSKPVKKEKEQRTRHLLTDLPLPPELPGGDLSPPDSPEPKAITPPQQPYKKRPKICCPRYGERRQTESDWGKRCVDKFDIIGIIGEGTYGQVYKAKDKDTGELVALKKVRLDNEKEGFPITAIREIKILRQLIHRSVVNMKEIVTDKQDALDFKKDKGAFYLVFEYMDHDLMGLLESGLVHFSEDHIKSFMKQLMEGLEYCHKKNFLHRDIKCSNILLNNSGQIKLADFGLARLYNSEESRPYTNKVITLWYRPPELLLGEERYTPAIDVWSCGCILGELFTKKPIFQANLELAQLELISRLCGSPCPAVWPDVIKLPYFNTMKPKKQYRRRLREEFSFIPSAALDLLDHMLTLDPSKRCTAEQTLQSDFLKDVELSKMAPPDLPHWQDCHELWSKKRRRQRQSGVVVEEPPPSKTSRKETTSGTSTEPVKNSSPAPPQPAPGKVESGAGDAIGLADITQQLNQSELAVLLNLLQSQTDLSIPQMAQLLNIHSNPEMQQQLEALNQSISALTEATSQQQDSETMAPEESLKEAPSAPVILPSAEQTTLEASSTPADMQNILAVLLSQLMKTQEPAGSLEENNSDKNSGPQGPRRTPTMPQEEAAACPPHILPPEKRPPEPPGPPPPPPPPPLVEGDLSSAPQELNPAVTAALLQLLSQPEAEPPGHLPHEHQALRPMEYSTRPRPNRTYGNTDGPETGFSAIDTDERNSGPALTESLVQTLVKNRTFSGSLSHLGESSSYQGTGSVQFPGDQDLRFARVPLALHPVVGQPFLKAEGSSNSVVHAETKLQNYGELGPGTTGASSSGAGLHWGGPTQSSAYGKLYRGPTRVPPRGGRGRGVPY
Sequence of CDK12 (O75909 whole entry partner): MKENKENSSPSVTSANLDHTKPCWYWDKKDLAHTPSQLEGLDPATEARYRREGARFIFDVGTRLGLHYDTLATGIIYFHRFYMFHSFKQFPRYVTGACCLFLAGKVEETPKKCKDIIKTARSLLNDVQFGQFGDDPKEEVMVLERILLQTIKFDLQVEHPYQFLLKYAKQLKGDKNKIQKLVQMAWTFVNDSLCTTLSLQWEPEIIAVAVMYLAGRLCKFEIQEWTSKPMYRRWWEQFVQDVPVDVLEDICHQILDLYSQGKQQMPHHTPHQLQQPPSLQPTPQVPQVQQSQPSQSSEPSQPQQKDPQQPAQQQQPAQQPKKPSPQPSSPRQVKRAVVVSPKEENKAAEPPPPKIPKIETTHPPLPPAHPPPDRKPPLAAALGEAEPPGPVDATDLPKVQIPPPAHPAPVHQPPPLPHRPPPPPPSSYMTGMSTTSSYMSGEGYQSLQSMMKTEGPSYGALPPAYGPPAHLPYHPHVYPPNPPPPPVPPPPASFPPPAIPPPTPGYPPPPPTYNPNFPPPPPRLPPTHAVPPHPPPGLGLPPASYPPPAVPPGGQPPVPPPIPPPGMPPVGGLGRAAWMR

BSJ-5-63–induced degradation of CDK12/7/9 after pretreatment with the proteasome inhibitor (CDK12): rescued
SMILES: CC(C)C[C@@H](C=O)NC(=O)[C@H](CC(C)C)NC(=O)[C@H](CC(C)C)NC(=O)OCc1ccccc1 [MG132] (Cbz-Leu-Leu-Leu-aldehyde)

SMILES: O=C(c1cc(Cc2n[nH]c(=O)c3ccccc23)ccc1F)N1CCN(C(=O)C2CC2)CC1 [Olaparib]
BID-PC4 PDX tumor growth, monotherapy (BID-PC4 PDX): insensitive | tumor growth of CDK12-KO 22Rv1 xenografts ([1]; 3 weeks): marked sensitivity | tumor weight of CDK12-KO 22Rv1 xenografts ([1]; day 21): reduction in tumor weight | DU145 tumor growth, monotherapy (DU145 xenografts): only partial inhibition of tumor growth | 22Rv1 tumor growth, monotherapy (22Rv1 xenografts): partial inhibition | number of apoptotic cells in 22Rv1 tumors, monotherapy (22Rv1 xenografts): notably increased | sensitivity of CDK12-KO 22Rv1 cells compared with AAVS1 control (PCa cells): significantly enhanced sensitivity

half-life at 1 μM [2]: 10 min | microsomal CLint at 1 μM [2]: 69 µL/min/mg
SMILES: CCN(CC)CCNC(=O)c1c(C)[nH]c(/C=C2\C(=O)Nc3ccc(F)cc32)c1C [Sunitinib]
